M1 agonist: M1 muscarinic receptor agonism; CHO-M1 cells, Fluo-4 calcium fluorescence, agonist mode; active compounds read high; AID 626; actives 3% (n = 64,000); B-score at 10 µM;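 active means fluorescence rise, raw or as B-score row- and column-corrected plate score, outside the 99.7% band of its plate's samples, either direction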
HEK293 NFkB inh: lowers PMA/ionomycin-induced NF-kB signal in HEK293 cells; actives 0.21% (n = 62,000); HEK-293 NF-kB luciferase reporter, luminescence; inhibition, % at 3 µM;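 active means inhibition above the mean of all tested compounds plus 3 SD, cut at about 40% in these data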;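 further: 0% = stimulated DMSO wells and 100% = 10 µM reference inhibitor 5653914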
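Signal: luciferase luminescence; Material: HEK-293 cells with stable firefly luciferase reporter driven by four HIV NF-kB elements; Probe or stimulus: PMA with ionomycin; Replication: tested once; Times: 1 h compound pretreatment, then 16 h stimulation at 37 °C, 5% CO2; Benchmarks: DMSO and 10 µM reference inhibitor; Evaluation: per-plate % inhibition versus controls.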
Cdc25B block: human M-phase inducer phosphatase 2 inhibition. recombinant Cdc25B, OMFP fluorescence Ex485/Em525. P30305. actives 0.1% (n = 65,000). inhibition, %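 (compounds tested at 10 µM final in the well)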; in the data active means inhibition above about 50%
Her2 expr inh: lowers expression of human Her2 kinase | SKBR-3 HER2 protein level, AlphaScreen, 18-24 h; active compounds read low | actives 0.69% (n = 65,000) | P04626 | HER2 level % of control, % at 10 µM | AID 645;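 active means HER2 level under 5% of the carrier-only control; inconclusive means no clear call, values can overlap the other calls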;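 further: 100% = DMSO carrier and 0% = 500 nM PU-H71 HSP90 inhibitor; lower value means stronger loss of Her2 protein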
M1 antagonist: M1 muscarinic receptor (rat) antagonism; CHO-M1 cells, Fluo-4 calcium, ACh EC80 antagonist mode; active compounds read low; P08482; AID 628; actives 3.4% (n = 64,000); B-score at 10 µM;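 active means calcium fluorescence response, raw or row-and-column corrected B-score, differing from the plate sample mean either way at a set confidence level, mostly lower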
DUSP1 inh: human dual specificity phosphatase 1 inhibition | actives 0.15% (n = 65,000) | AID 374 | recombinant MKP-1, OMFP hydrolysis fluorescence | inhibition, %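 (compounds tested at a single concentration somewhere between 10 and 100 µM)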;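 active means inhibition above about 50%, limit read from the data; inconclusive means inhibition over screen mean plus 3 SD, below that limit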;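 further: 0% = DMSO max control wells and 100% = wells with enzyme stopped by NaOH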
Active calls of the source: *; ? = inconclusive; · = no result given. Rows were chosen to be rich in hits. Some 6.8% of all compounds tested hit in one or more screens of this group.

SMILES	M1 agonist	HEK293 NFkB inh	Cdc25B block	Her2 expr inh	M1 antagonist	DUSP1 inh
CCN1CCN(C(C(=O)NC2CCCC2)c2ccc(Cl)cc2)CC1 (configuration not stated)	0.111	-1.0	-17.0	97.3	-1.5	1.4
CCn1nnc(NC(=O)c2cccnc2)n1	-0.956	11.1	6.3	187.9	0.775*	-13.8
CC(NC(=O)Cc1cccs1)C(c1cccs1)N1CCOCC1 (configuration not stated)	-0.323	10.6	-12.0	90.0	1.67*	25.8
Cc1ccc(S(=O)(=O)N2CCN(C(=O)N3CCOCC3)C2C)cc1 (configuration not stated)	-0.189	21.3	8.1	-30.0*	-0.00255	-3.7
CCSc1nc2sc3c(c2c(=O)n1C1CCCCC1)CCN(C)C3	-0.89	·	12.0	81.5	-2.3*	-23.2
COc1cc(C2NC(=O)NC(C)=C2C(=O)OC2CCCC(C)C2)ccc1O (configuration not stated)	1.05	13.8	-2.8	111.3	0.849	9.8
COC(=O)c1ccc2c(c1)N(Cc1nc(-c3ccc(Cl)cc3)oc1C)C(=O)C1CCCN21 (configuration not stated)	-0.208	20.7	-14.0	65.5	0.511	44.3
CCC(=O)NC(C)C(c1cccs1)N1CCOCC1 (configuration not stated)	0.103	-2.3	-14.6	136.6	0.378	2.6
COc1ccc(C2C(C(=O)NCCN3CCOCC3)c3ccccc3C(=O)N2C2CCCCC2)cc1 (configuration not stated)	0.206	33.8	-6.6	86.5	0.702	16.4
CC(C)N(O)C(=O)NC(C)(C)C	0.122	-9.4	-6.5	68.8	0.427	1.5
O=c1oc2c(CN3CCCCC3)c(O)ccc2cc1-c1nc2ccccc2[nH]1	182*	5.5	2.0	102.7	-18.3*	-14.8
CCOC(=O)c1[nH]c(C)c(C(=O)c2cc(F)ccc2F)c1C	0.188	42.3*	-7.5	72.8	-0.358	-9.7
CCOC(=O)COc1ccc(C(=O)NC2CCCCC2)cc1	-0.105	9.6	-4.1	122.3	-0.56	-9.9
C#CCn1c(=NC(=O)CSCC(=O)N2CCOCC2)sc2ccccc21	-0.22	20.2	-3.0	56.7	-0.156	13.6
O=C(CCN1CCN(c2ccccc2F)CC1)c1ccc(Br)cc1	0.141	20.6	-17.9	-16.2*	-1.88	0.4
COC(=O)C1=C(N)Oc2cc(C)n(C)c(=O)c2C1c1ccc(Cl)c(Cl)c1 (configuration not stated)	-0.106	11.1	-6.7	3.3*	0.498	-19.5
O=C(c1ccccc1C(F)(F)F)N1CCN(S(=O)(=O)c2ccccc2)CC1	0.0214	9.7	-14.9	100.3	0.00769	3.5
COc1ccc2oc(=O)c(-c3nnc(NCc4ccco4)s3)cc2c1	-1.42	13.4	-6.9	-10.6*	-0.0469	16.0
Cc1c(NC(=O)C2CCCNC2=O)c(=O)n(-c2ccccc2)n1C (configuration not stated)	0.414	12.5	-3.1	94.6	0.691*	34.0
Cc1ccc(C2c3c(oc4ccccc4c3=O)C(=O)N2c2nnc(C(C)C)s2)o1 (configuration not stated)	-0.0945	7.8	-14.1	48.9	-0.175	7.0
COc1ccc(N(C(=O)c2ccc(Br)o2)C2C=CS(=O)(=O)C2)cc1 (configuration not stated)	0.0311	12.8	-2.7	88.4	-0.0263	8.7
Cc1sc(NC(=O)CSc2nnc(C)c(=O)[nH]2)c(C#N)c1C	0.485	2.4	-7.7	129.7	0.0217	2.7
OC(C#CCN1CCOCC1)(c1ccccc1)C1CC1 (configuration not stated)	-0.28	19.7	-9.8	94.2	-0.539	13.3
Cn1c(=O)oc2cc(S(=O)(=O)NCCc3ccccc3)ccc21	-1.08	10.4	-6.0	70.5	-0.562	7.7
Cc1nc(NC2=NCN(Cc3cccnc3)CN2)nc2ccccc12	0.781	4.5	1.0	82.0	-10.7*	-9.6
SMILES	M1 agonist	HEK293 NFkB inh	Cdc25B block	Her2 expr inh	M1 antagonist	DUSP1 inh
O=C(O)Cn1ncc2c1-c1ccoc1CC2	-0.55	-2.9	-8.4	94.3	-0.795	4.2
CN1CCc2c(sc3c2c(=O)n(-c2ccccc2)c2nnc(SCc4ccccc4F)n32)C1	-0.268	-3.5	0.7	106.1	-0.0259	-12.1
CCOC(=O)c1c(C)n(C)c2ccc(OCC(O)Cn3c(C)nc4ccccc43)cc12 (configuration not stated)	2.15*	4.7	-16.2	52.3	-1.37	8.8
CCOC(=O)c1[nH]c(C)c(/C(O)=C2\C(=O)C(=O)N(CCN(C)C)C2c2ccco2)c1C (configuration not stated)	-0.457	7.9	3.3	82.6	-2.35*	-7.2
CC(=O)OC1C(OC(C)=O)N(C(C)=O)C(=O)N1C(C)=O (configuration not stated)	1.71	8.6	-2.3	87.7	1.86*	-23.4
Cc1c(NC(=O)Cn2nc(C(=O)O)c3ccccc3c2=O)c(=O)n(-c2ccccc2)n1C	0.414	10.2	-12.0	120.1	1.03*	-3.4
Oc1ccc2ccccc2c1C=NCc1cn2ccsc2n1	0.634	15.8	-10.1	-11.0*	0.203	-4.0
CCOc1ccc2[nH]c(=O)c(CN(Cc3nnnn3Cc3ccco3)C3CCCCC3)cc2c1	3.64*	14.7	-4.2	63.8	-1.49	7.4
Cc1cc(C)c2nc(N3CCC(C(=O)N4CCN(c5ncccn5)CC4)CC3)sc2c1	-0.728	3.7	-7.9	45.4	0.722	27.5
CCCn1nc(NC(=O)c2cccs2)c2cc3cc(OC)ccc3nc21	3.56*	-5.7	-1.8	22.3	-1.37	14.9
CCOC(=O)C1CCCN(C/C(O)=C(\C#N)c2nc(-c3ccccc3)cs2)C1 (configuration not stated)	11.5*	9.6	-5.5	144.6	-0.215	-11.9
CCOc1nc(OCC)nc(N2CCC(C)CC2)n1	-0.812	5.9	-18.1	129.8	0.299	-6.9
COc1ccc(C2C=C(c3ccc(C)c(C)c3)Nc3ncnn32)c(OC)c1OC (configuration not stated)	-0.939	-4.4	-12.8	71.6	1.7	21.2
CCCC(c1nnnn1Cc1ccco1)N1CCN(C(=O)c2ccco2)CC1 (configuration not stated)	-0.115	21.3	-6.5	105.8	0.147*	-0.1
CC1=C(C#N)C(=O)NC(C)(C)C1	-0.533	0.5	0.6	94.9	0.63	0.2
COC(=O)c1ccccc1NC(=O)CN1CCC(NC(=O)c2ccc(C)cc2)CC1	-1.13	18.1	-16.6	94.4	0.662	27.8
Cc1ccc(CNC(=O)c2cc3c(-c4ccc(Cl)cc4)nn(C)c3s2)o1	2.05	10.3	-8.0	-17.5*	-0.174	-4.3
COc1ccccc1-n1c(SCC(N)=O)nnc1-c1ccccc1	-1.44	5.3	2.9	86.1	-0.0195	-8.8
Cn1nc(-c2ccc(Cl)cc2)c2cc(C(=O)N3CCC(N4CCCCC4)CC3)sc21	-0.642	-3.2	0.5	72.0	0.735	-4.3
CCOC(=O)C1=C(C)OC(N)=C(C#N)C1c1c(C)nn(-c2ccccc2)c1Cl (configuration not stated)	0.841	17.5	-0.9	·	0.0277	4.4
CCSC1=C(C#N)C(c2cccc(Br)c2)CC(=O)N1 (configuration not stated)	0.00244	7.1	2.2	92.8	10.6*	0.2
CCOc1cc(N2CCOCC2)c(OCC)cc1NC(=O)Cc1cn2ccsc2n1	0.0431	11.5	-16.0	111.4	-0.851	5.7

Source: PubChem BioAssay (several laboratories)
